This passage reports inhibition, IC50 and Kb results from ChEMBL document CHEMBL4823316, “Synthesis and evaluation of squaramide and thiosquaramide inhibitors of the DNA repair enzyme SNM1A” (Bioorg Med Chem, 2021).

Molecules are shown by their SMILES. Active and inactive are the calls of the source. No cut-off for these calls is given here.

Assay [1] deals with T1, DNA cross-link repair 1A protein (Homo sapiens) (UniProt Q6PJP8).
T1 sequence (whole entry): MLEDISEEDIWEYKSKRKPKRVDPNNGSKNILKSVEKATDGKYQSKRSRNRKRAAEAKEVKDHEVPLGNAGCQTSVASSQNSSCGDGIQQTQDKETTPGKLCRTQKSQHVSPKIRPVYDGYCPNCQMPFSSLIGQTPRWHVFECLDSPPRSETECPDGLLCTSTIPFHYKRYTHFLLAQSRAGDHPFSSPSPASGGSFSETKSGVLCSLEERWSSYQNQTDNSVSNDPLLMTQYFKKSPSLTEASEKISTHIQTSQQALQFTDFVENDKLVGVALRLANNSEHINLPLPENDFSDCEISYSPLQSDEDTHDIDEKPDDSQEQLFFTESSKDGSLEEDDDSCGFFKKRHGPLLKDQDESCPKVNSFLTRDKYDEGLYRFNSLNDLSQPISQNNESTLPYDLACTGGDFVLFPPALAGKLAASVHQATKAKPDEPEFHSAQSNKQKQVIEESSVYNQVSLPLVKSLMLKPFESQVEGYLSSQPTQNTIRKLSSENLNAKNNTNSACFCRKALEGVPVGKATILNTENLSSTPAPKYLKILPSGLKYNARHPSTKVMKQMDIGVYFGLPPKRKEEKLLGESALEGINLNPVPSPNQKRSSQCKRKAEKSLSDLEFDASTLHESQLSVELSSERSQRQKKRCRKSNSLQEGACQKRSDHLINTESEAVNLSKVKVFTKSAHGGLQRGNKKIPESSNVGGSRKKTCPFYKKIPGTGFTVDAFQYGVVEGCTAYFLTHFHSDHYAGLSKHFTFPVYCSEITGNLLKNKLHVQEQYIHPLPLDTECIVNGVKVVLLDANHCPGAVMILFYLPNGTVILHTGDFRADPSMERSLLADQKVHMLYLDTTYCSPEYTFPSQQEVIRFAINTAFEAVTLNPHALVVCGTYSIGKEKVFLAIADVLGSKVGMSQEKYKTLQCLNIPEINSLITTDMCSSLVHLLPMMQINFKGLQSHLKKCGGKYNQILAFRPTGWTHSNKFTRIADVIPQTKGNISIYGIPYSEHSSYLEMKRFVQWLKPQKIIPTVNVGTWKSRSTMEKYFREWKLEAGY
Kind of assay: Inhibition of SNM1A (unknown origin) assessed as reduction in oligonucleotide digestion at 1 mM using 21mer fluorescent oligonucleotide as substrate preincubated for 5 mins followed by substrate addition and measured after 1 hr by PAGE analysis. Conditions: time 65.0 min.

Assay [2] addresses T2, DNA cross-link repair 1A protein (Homo sapiens, UniProt Q6PJP8).
T2 sequence (Q6PJP8 whole entry): T1 sequence (whole entry)
Kind of assay: Inhibition of SNM1A (unknown origin) by real time fluorescence assay. In short, it runs like this: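 Real-time fluorescence assay of SNM1A exonuclease activity used to derive IC₅₀ from a concentration series. Unmodified thymidine run as control. Error bars from 6 independent repeats.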

The nature of assay [3]: Metal chelating activity assessed as Zn2+-compound complex formation by measuring equilibrium constant measured at 1:1 compound to metal ion ratio by UV-Vis titration based analysis. In short, it runs like this: (§1)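 Compounds in MeCN titrated with Zn(ClO₄)₂ and followed by UV–Vis. Binding constants for 1:1, 1:2 and 2:1 ligand–metal species were derived by global non-linear regression, comparing two- and three-species models. Described as qualitative.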

Assay [4] in a line: Metal chelating activity assessed as Zn2+-compound complex formation by measuring equilibrium constant measured at 2:1 compound to metal ion ratio by UV-Vis titration based analysis. Summed up:
as §1

The target of assay [5] is T1, DNA cross-link repair 1A protein (Homo sapiens). The experiment in a line: Inhibition of SNM1A (unknown origin) assessed as reduction in oligonucleotide digestion at 333 uM using 21mer fluorescent oligonucleotide as substrate preincubated for 5 mins followed by substrate addition and measured after 1 hr by PAGE analysis. Conditions: time 65.0 min.
Assay [6] can be described thus: Metal chelating activity assessed as Zn2+-compound complex formation by measuring equilibrium constant measured at 1:2 compound to metal ion ratio by UV-Vis titration based analysis. In short, it runs like this:
as §1

For `Cc1cn([C@H]2C[C@H](O)[C@@H](CO)O2)c(=O)[nH]c1=O` [DOXRIBTIMINE], the inhibition entry in assay [1] was “inactive”. Also, the IC50 result in assay [2] is “Not Active”. Regarding `Cc1cn([C@H]2C[C@H](O)[C@H](CNc3c(N[C@H]4C[C@H](n5cc(C)c(=O)[nH]c5=O)O[C@@H]4CO)c(=S)c3=S)O2)c(=O)[nH]c1=O`, the inhibition entry in assay [1] is “Active”. Still for that read-out and setting: under `CCN(CC)c1c(N[C@H]2C[C@H](n3cc(C)c(=O)[nH]c3=O)O[C@@H]2CO)c(=S)c1=S` stands “Active”; under `Cc1cn([C@H]2C[C@H](O)[C@@H](CNc3c(Nc4ccccc4O)c(=O)c3=O)O2)c(=O)[nH]c1=O`, “inactive”; under `CCN(CC)c1c(NC[C@H]2O[C@@H](n3cc(C)c(=O)[nH]c3=O)C[C@@H]2O)c(=O)c1=O`, “inactive”.

In the case of `Cc1cn([C@H]2C[C@H](O)[C@@H](CNc3c(O)c(=O)c3=O)O2)c(=O)[nH]c1=O`, in assay [1], the inhibition entry was “inactive”. On to `Cc1cn([C@H]2C[C@H](Nc3c(O)c(=O)c3=O)[C@@H](CO)O2)c(=O)[nH]c1=O`, for which the figures for the Kb in assay [3] and in assay [4] were 4 10^4/M and 3.2 10^6/M, respectively. As to `Cc1cn([C@H]2C[C@H](Nc3c(N(C)O)c(=O)c3=O)[C@@H](CO)O2)c(=O)[nH]c1=O`, the inhibition entry in assay [1] and in assay [5] was “Active” in each case. Also, the results for the Kb in assay [3] and in assay [6] were 3 10^4/M and 6.6 10^1/M, respectively. With `CCOc1c(NC[C@H]2O[C@@H](n3cc(C)c(=O)[nH]c3=O)C[C@@H]2O)c(=O)c1=O`, in assay [1], the inhibition entry was “inactive”. Still for that read-out and setting: under `Cc1cn([C@H]2C[C@H](O)[C@@H](CNc3c(NCCO)c(=O)c3=O)O2)c(=O)[nH]c1=O` stands “inactive”; under `CN(O)c1c(N[C@H]2[C@@H](O)[C@H](n3ccc(=O)[nH]c3=O)O[C@@H]2CO)c(=O)c1=O`, “Active”. Take `CCN(CC)c1c(NC[C@H]2O[C@@H](n3cc(C)c(=O)[nH]c3=O)C[C@@H]2O)c(=S)c1=S`: the Kb is 6.8 10^5/M in assay [3], 1.7 10^2/M in assay [6] and 1.2 10^6/M in assay [4].
